The values that follow come from paper PMC11253529 (iScience, 2024).

In one experiment the test system is intracellular Ca^2+. The experiment can be described thus: Intracellular Ca2+ induction assay. Format: cell-based, human. Conditions: 2.5 μg/mL; Fluo-8 pre-treated HEK293T cells; fluorescence imaging; n = 3. A digest of the protocol:
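HEK293T cells (2 × 10^4/well, poly-D-lysine plates) were cultured 24 h at 37°C, then loaded with 4 μM Fluo-8-AM in HBSS for 1 h at 37°C and switched to HBSS. After peptide addition, confocal high-content images were taken every second for 20 s. Cells above a fluorescence threshold set from pre-treatment cells were counted against untreated cells. The positive control was 5 μM ionomycin.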

For another experiment, the system named is E. coli ATCC35218. Conditions: previously determined values, ref Krämer et al.[35], cited from earlier work.
The subject of another experiment is P. aeruginosa ATCC27853. Conditions: MHII medium, previously determined values, ref Krämer et al.[35], cited from earlier work.
The subject of a further experiment is M. smegmatis ATCC607. Conditions: MHII medium; previously determined values; ref Krämer et al.[35]; cited from earlier work.
Experiment [1] concerns S. aureus (MRSA) ATCC33592. Conditions: MHII medium; previously determined values; ref Krämer et al.[35]; cited from earlier work.
The next experiment relates to A. flavus ATCC9170. Conditions: MHII medium; previously determined values; ref Krämer et al.[35]; cited from earlier work.
The subject of a further experiment is C. albicans FH2173. Conditions: MHII medium; previously determined values; ref Krämer et al.[35]; cited from earlier work.
The subject of a further experiment is pea aphids. Conditions: feeding assay; cited from earlier work.

Read-outs that look alike come from different tables or passages of the source.

Turning to FFGAIAKLAMK [Checacin 1^1−11], the “Induction of intracellular Ca^2+ levels” value in the experiment on intracellular Ca^2+ is on record as “the only exceptions”. In addition, in the experiment on E. coli ATCC35218, the “MIC, E. coli ATCC35218, MHC medium (in brackets)” value (“MIC … (in brackets)” below) is listed as >50 (>50) μM and the “MIC, E. coli ATCC35218, MHII medium” value is listed as >50 (>50) μM. In the experiment on P. aeruginosa ATCC27853, the “MIC, P. aeruginosa ATCC27853” value was >50 µM. Besides, the “MIC, M. smegmatis ATCC607” value in the experiment on M. smegmatis ATCC607 was >50 µM. Further, the “MIC, S. aureus (MRSA) ATCC33592” value in experiment [1] was >50 µM. Moreover, the “MIC, A. flavus ATCC9170” value with A. flavus ATCC9170 is >50 µM. Further, the “MIC, C. albicans FH2173” value in the experiment on C. albicans FH2173 was >50 µM.
Consider FFGAIAKLAMKFLPAIYKQIQ [Checacin 1^1−21], for which, in the experiment with E. coli ATCC35218, the “MIC … (in brackets)” value was >50 (>50) μM and the “MIC, E. coli ATCC35218, MHII medium” value was >50 (>50) μM. In addition, the “MIC, P. aeruginosa ATCC27853” value in the experiment with P. aeruginosa ATCC27853 was >50 µM. Further, in the experiment with M. smegmatis ATCC607, the “MIC, M. smegmatis ATCC607” value is >50 µM. The “MIC, S. aureus (MRSA) ATCC33592” value in experiment [1] is 12.5 µM. Moreover, the “MIC, A. flavus ATCC9170” value with A. flavus ATCC9170 is >50 µM. Besides, the “MIC, C. albicans FH2173” value in the experiment on C. albicans FH2173 is >50 µM.
For the substance “FFGAIAKLAMKFLPAIYKQIQKKRK-Amidation [Checacin 1]”, the “MIC … (in brackets)” value in the experiment with E. coli ATCC35218 is 1.6 µM. In addition, the “MIC, P. aeruginosa ATCC27853” value in the experiment with P. aeruginosa ATCC27853 is 12.5 µM; with P. aeruginosa ATCC27853 (listed as checacin 1), “inhibited to various degrees”. Besides, the “MIC, M. smegmatis ATCC607” value with M. smegmatis ATCC607 is 25 µM. Further, the “MIC, S. aureus (MRSA) ATCC33592” value in experiment [1] is 1.56 µM. The “MIC, A. flavus ATCC9170” value in the experiment with A. flavus ATCC9170 is 50 µM. In addition, in the experiment on C. albicans FH2173, the “MIC, C. albicans FH2173” value is 6.25 µM. Further, in the experiment on pea aphids, the “Insecticidal activity in aphid feeding assays” value is “insecticidal activity in aphid feeding assays, but only after 72 h”.
On to “FLPAIYKQIQKKRK-Amidation [Checacin 1^12−25]”, for which, in the experiment with intracellular Ca^2+, the “Induction of intracellular Ca^2+ levels” value is on record as “the only exceptions”. Besides, in the experiment on E. coli ATCC35218, the “MIC … (in brackets)” value was >50 (>50) μM and the “MIC, E. coli ATCC35218, MHII medium” value was >50 (>50) μM. Besides, the “MIC, P. aeruginosa ATCC27853” value in the experiment with P. aeruginosa ATCC27853 was >50 µM. The “MIC, M. smegmatis ATCC607” value in the experiment with M. smegmatis ATCC607 was >50 µM. In addition, the “MIC, S. aureus (MRSA) ATCC33592” value in experiment [1] is >50 µM. For the same substance, the “MIC, A. flavus ATCC9170” value in the experiment on A. flavus ATCC9170 is >50 µM. Also, the “MIC, C. albicans FH2173” value in the experiment on C. albicans FH2173 was >50 µM.
